In brackets after ≈: the same amount, converted by molar mass.
Legend:
Aspergillus fumigatus = test: Antimicrobial activity against Aspergillus fumigatus clinical isolate after 18 to 24 hrs by micro-dilution method; format: functional
In short: (§1)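 Broth micro-dilution MIC, fungi. Fresh broth cultures were made in normal saline. Compounds were serially diluted in microtiter plates across 8 concentrations, 100 down to 0.78. Standardized inoculum was 1–2 × 10^7 cfu/ml. Medium was Sabouraud dextrose pH 7.3 ± 0.2. Plates were incubated aerobically at 37 °C for 18–24 h. MIC is the lowest concentration with no visible growth or turbidity versus control. Fluconazole was the reference.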

Aspergillus niger = test: Antimicrobial activity against Aspergillus niger clinical isolate after 18 to 24 hrs by micro-dilution method; format: functional; in short: as §1
Cryptococcus neoformans = test: Antifungal activity against Cryptococcus neoformans clinical isolate after 18 to 24 hrs by micro-dilution method; format: functional; in short: as §1
Pichia kudriavzevii = test: Antifungal activity against Candida krusei ATCC 6258 after 18 to 24 hrs by micro-dilution method; format: functional; in short: as §1
Candida albicans [1] = test: Antifungal activity against Candida albicans ATCC 90028 after 18 to 24 hrs by micro-dilution metho; format: functional; in short: as §1
Candida albicans [2] = test: Antifungal activity against Candida albicans clinical isolate after 18 to 24 hrs by micro-dilution method; format: functional; in short: as §1
Candida tropicalis = test: Antifungal activity against Candida tropicalis ATCC 750 after 18 to 24 hrs by micro-dilution method; format: functional; in short: as §1
Shigella boydii = test: Antimicrobial activity against Shigella boydii clinical isolate after 18 to 24 hrs by micro-dilution method; format: functional
[3] = Cytotoxicity against human RBC assessed as hemolytic activity at 100 uM after 1 hr by spectophotometry; format: cell-based, Erythrocyte; conditions: red blood cells (RBC), read-out: Activity
In short: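 Hemolysis, fresh human blood. RBCs were washed three times in PBS (spun 3000 rpm, 7 min, room temperature) and adjusted to 5×10^8 cells/ml. Cell suspension was added to buffer holding 100 μM compound in 1% v/v DMSO/PBS. Controls were 1% DMSO/PBS and sterile water. Samples were shaken at 37 °C for 1 h, spun at 1300 rpm for 5 min, and supernatant absorbance read at 540 nm.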

Pseudomonas aeruginosa = test: Antimicrobial activity against Pseudomonas aeruginosa ATCC 27893 after 18 to 24 hrs by micro-dilution method; format: functional
Klebsiella pneumoniae = test: Antimicrobial activity against Klebsiella pneumoniae clinical isolate after 18 to 24 hrs by micro-dilution method; format: functional
Escherichia coli = test: Antimicrobial activity against Escherichia coli ATCC 35218 after 18 to 24 hrs by micro-dilution method; format: functional
Salmonella typhi = test: Antimicrobial activity against Salmonella typhi MTCC 3216 after 18 to 24 hrs by micro-dilution method; format: functional, Salmonella enterica subsp. enterica serovar Typhi; conditions: Salmonella enterica
In short: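 Broth microdilution with twofold serial dilutions from 100 down to 0.78, eight concentrations. Fresh cultures were made up in normal saline, and 0.1 ml of standardized inoculum (1–2 × 10^7 cfu/ml) was added per well. Plates were incubated aerobically at 37 °C for 18–24 h on Mueller-Hinton agar/Luria broth. MIC was the lowest concentration with no visible turbidity compared with the control.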

Enterococcus faecalis = test: Antimicrobial activity against Enterococcus faecalis clinical isolate after 18 to 24 hrs by micro-dilution method; format: functional
Staphylococcus aureus = test: Antimicrobial activity against Staphylococcus aureus ATCC 25323 after 18 to 24 hrs by micro-dilution method; format: functional

Row | SMILES | MIC (Aspergillus fumigatus) [µg/mL] | MIC (Aspergillus niger) [µg/mL] | MIC (Cryptococcus neoformans) [µg/mL] | MIC (Pichia kudriavzevii) [µg/mL] | MIC (Candida albicans [1]) [µg/mL] | MIC (Candida albicans [2]) [µg/mL] | MIC (Candida tropicalis) [µg/mL] | MIC (Shigella boydii) [µg/mL] | hemolysis at 1 h, 100 µM [3] [%] | MIC (Pseudomonas aeruginosa) [µg/mL] | MIC (Klebsiella pneumoniae) [µg/mL] | MIC (Escherichia coli) [µg/mL] | MIC (Salmonella typhi) [µg/mL] | MIC (Enterococcus faecalis) [µg/mL] | MIC (Staphylococcus aureus) [µg/mL]
1 | O=[N+]([O-])c1ccc(-n2cc(CN(Cc3cn(-c4ccc([N+](=O)[O-])cc4)nn3)c3nc4ccccc4s3)nn2)cc1 | > 100 | > 100 | > 100 | > 100 | > 100 | > 100 | > 100 | > 100 | 27.9 | > 100 | > 100 | > 100 | > 100 | > 100 | > 100
2 | COc1cccc(-n2cc(CN(Cc3cn(-c4cccc(OC)c4)nn3)c3nc4ccccc4s3)nn2)c1 | 3.12 (≈ 5.95 µM) | 3.12 (≈ 5.95 µM) | 1.56 (≈ 2.97 µM) | 6.25 (≈ 11.9 µM) | 6.25 (≈ 11.9 µM) | 25 (≈ 47.7 µM) | 12.5 (≈ 23.8 µM) | > 100 | 7.54 | > 100 | > 100 | 50 (≈ 95.3 µM) | > 100 | > 100 | 100 (≈ 191 µM)
3 | Clc1ccc(-n2cc(CN(Cc3cn(-c4ccc(Cl)cc4Cl)nn3)c3nc4ccccc4s3)nn2)c(Cl)c1 | 1.56 (≈ 2.59 µM) | 1.56 (≈ 2.59 µM) | 3.12 (≈ 5.18 µM) | 6.25 (≈ 10.4 µM) | 6.25 (≈ 10.4 µM) | 12.5 (≈ 20.8 µM) | 12.5 (≈ 20.8 µM) | > 100 | 4.54 | > 100 | > 100 | 50 (≈ 83 µM) | > 100 | 50 (≈ 83 µM) | 50 (≈ 83 µM)
4 | Brc1ccc(-n2cc(CN(Cc3cn(-c4ccc(Br)cc4)nn3)c3nc4ccccc4s3)nn2)cc1 | 3.12 (≈ 5.01 µM) | 3.12 (≈ 5.01 µM) | 1.56 (≈ 2.51 µM) | 6.25 (≈ 10 µM) | 6.25 (≈ 10 µM) | 12.5 (≈ 20.1 µM) | 6.25 (≈ 10 µM) | > 100 | 12.4 | > 100 | > 100 | > 100 | > 100 | > 100 | > 100
5 | Cc1ccc(-n2cc(CN(Cc3cn(-c4ccc(C)c(C)c4)nn3)c3nc4ccccc4s3)nn2)cc1C | > 100 | > 100 | > 100 | > 100 | > 100 | > 100 | > 100 | > 100 | 43 | > 100 | > 100 | > 100 | > 100 | > 100 | > 100
6 | Fc1ccc(-n2cc(CN(Cc3cn(-c4ccc(F)cc4F)nn3)c3nc4ccccc4s3)nn2)c(F)c1 | > 100 | > 100 | > 100 | > 100 | > 100 | > 100 | > 100 | 100 (≈ 186 µM) | 2.47 | 3.12 (≈ 5.82 µM) | 3.12 (≈ 5.82 µM) | 3.12 (≈ 5.82 µM) | 3.12 (≈ 5.82 µM) | 3.12 (≈ 5.82 µM) | 3.12 (≈ 5.82 µM)
7 | Cc1cc(F)ccc1-n1cc(CN(Cc2cn(-c3ccc(F)cc3C)nn2)c2nc3ccccc3s2)nn1 | > 100 | > 100 | > 100 | > 100 | > 100 | > 100 | > 100 | > 100 | 29.8 | > 100 | > 100 | 50 (≈ 94.6 µM) | > 100 | > 100 | > 100
8 | Fc1ccc(-n2cc(CN(Cc3cn(-c4ccc(F)cc4Cl)nn3)c3nc4ccccc4s3)nn2)c(Cl)c1 | 6.25 (≈ 11 µM) | 25 (≈ 43.9 µM) | 1.56 (≈ 2.74 µM) | 6.25 (≈ 11 µM) | 50 (≈ 87.8 µM) | 6.25 (≈ 11 µM) | 6.25 (≈ 11 µM) | 100 (≈ 176 µM) | 12.3 | 6.25 (≈ 11 µM) | 100 (≈ 176 µM) | 3.12 (≈ 5.48 µM) | 6.25 (≈ 11 µM) | 6.25 (≈ 11 µM) | 50 (≈ 87.8 µM)
9 | Fc1ccccc1-n1cc(CN(Cc2cn(-c3ccccc3F)nn2)c2nc3ccccc3s2)nn1 | > 100 | > 100 | > 100 | > 100 | > 100 | > 100 | > 100 | > 100 | 26.5 | > 100 | > 100 | > 100 | > 100 | > 100 | > 100
10 | CCc1ccc(-n2cc(CN(Cc3cn(-c4ccc(CC)cc4)nn3)c3nc4ccccc4s3)nn2)cc1 | > 100 | > 100 | > 100 | > 100 | > 100 | > 100 | > 100 | > 100 | 48.3 | > 100 | > 100 | 50 (≈ 96 µM) | > 100 | > 100 | > 100
11 | O=C(O)c1cn(C2CC2)c2cc(N3CCNCC3)c(F)cc2c1=O [CIPROFLOXACIN] |  |  |  |  |  |  |  |  |  | 3.12 (≈ 9.42 µM) |  |  |  |  | 
12 | OC(Cn1cncn1)(Cn1cncn1)c1ccc(F)cc1F [FLUCONAZOLE] | 1.56 (≈ 5.09 µM) | 1.56 (≈ 5.09 µM) | 0.78 (≈ 2.55 µM) | 1.56 (≈ 5.09 µM) | 1.56 (≈ 5.09 µM) | 3.12 (≈ 10.2 µM) | 1.56 (≈ 5.09 µM) |  |  |  |  |  |  |  | 

Source: ChEMBL document CHEMBL2375318, “Design, synthesis and antimicrobial activity of novel benzothiazole analogs” (Eur J Med Chem, 2013)
